pEC50, pIC50, pKi: −log10 of the molar value. Calls of active or inactive are those of the source. The rule behind the calls is not given here.
Columns and labels:
[1] = molecular target: Glutamate NMDA receptor; Grin1/Grin2a (Rattus norvegicus, UniProt P35439+Q00959); test: Agonist activity at rat GluN1/GluN2A NMDA receptor expressed in Xenopus oocytes measured after 4 days in presence of L-glutamte by two-electrode voltage-clamp recording assay; format: cell-based, Oocyte
Method in brief: (§1)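 Rat GluN1 plus GluN2A or GluN2B cRNA (1:2) in Xenopus oocytes. TEVC at −40 mV, room temperature, 2–4 days post-injection. Bath: 90 mM NaCl, 1 mM KCl, 10 mM HEPES, 0.5 mM BaCl2, 0.01 mM EDTA, pH 7.4. Oocytes were BAPTA-injected before recording. Agonist applied with 300 μM L-Glu throughout. NR means <5% response at the stated concentration. 3–14 oocytes.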

[2] = molecular target: T1, Ionotropic glutamate receptor NMDA 1/2D (Rattus norvegicus) (UniProt P35439+Q62645); test: Agonist activity at rat GluN1/GluN2D NMDA receptor expressed in Xenopus oocytes assessed as maximal relative efficacy measured at 100 uM after 4 days in presence of L-glutamte by two-electrode voltage-clamp recording assay relative to glycine; format: cell-based; settings: Oocyte, time 4.0 day
Method in brief: (§2)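 Xenopus oocytes were injected with rat GluN1 and GluN2C or GluN2D cRNA (1:2) and recorded by TEVC 2–4 days later at −40 mV, room temperature, pH 7.4 HEPES/NaCl/BaCl2 saline. Concentration-response with 300 μM L-Glu present. […] NR means <5% response at the concentration given. DMSO ≤0.5%. 3–14 oocytes.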

[3] = molecular target: Glutamate NMDA receptor; Grin1/Grin2c (Rattus norvegicus) (UniProt P35439+Q00961); test: Agonist activity at rat GluN1/GluN2C NMDA receptor expressed in Xenopus oocytes assessed as maximal relative efficacy measured after 4 days in presence of L-glutamte by two-electrode voltage-clamp recording assay relative to glycine; format: cell-based; settings: Oocyte, time 4.0 day; method in brief: as §2
[4] = molecular target: T2, Glutamate NMDA receptor; Grin1/Grin2a (Rattus norvegicus) (UniProt P35439+Q00959); test: Agonist activity at rat GluN1/GluN2A NMDA receptor expressed in Xenopus oocytes assessed as maximal relative efficacy measured after 4 days in presence of L-glutamte by two-electrode voltage-clamp recording assay relative to glycine; format: cell-based; settings: Oocyte, time 4.0 day
Method in brief: as §1, with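 “throughout. […]” for “throughout.”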

[5] = molecular target: T3, Glutamate NMDA receptor; Grin1/Grin2b (Rattus norvegicus) (UniProt P35439+Q00960); test: Agonist activity at rat GluN1/GluN2B NMDA receptor expressed in Xenopus oocytes assessed as maximal relative efficacy measured at 100 uM after 4 days in presence of L-glutamte by two-electrode voltage-clamp recording assay relative to glycine; format: cell-based; settings: Oocyte, time 4.0 day
Method in brief: as §1, with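 “throughout. […]” for “throughout.”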

[6] = molecular target: Glutamate NMDA receptor; Grin1/Grin2c (Rattus norvegicus, UniProt P35439+Q00961); test: Agonist activity at rat GluN1/GluN2C NMDA receptor expressed in Xenopus oocytes measured after 4 days in presence of L-glutamte by two-electrode voltage-clamp recording assay; format: cell-based, Oocyte
Method in brief: (§3)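 Xenopus oocytes were injected with rat GluN1 and GluN2C or GluN2D cRNA (1:2) and recorded by TEVC 2–4 days later at −40 mV, room temperature, pH 7.4 HEPES/NaCl/BaCl2 saline. Concentration-response with 300 μM L-Glu present. NR means <5% response at the concentration given. DMSO ≤0.5%. 3–14 oocytes.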

[7] = molecular target: Ionotropic glutamate receptor NMDA 1/2D (Rattus norvegicus, UniProt P35439+Q62645); test: Agonist activity at rat GluN1/GluN2D NMDA receptor expressed in Xenopus oocytes measured after 4 days in presence of L-glutamte by two-electrode voltage-clamp recording assay; format: cell-based, Oocyte; method in brief: as §3
[8] = molecular target: T1, Ionotropic glutamate receptor NMDA 1/2D (Rattus norvegicus); test: Agonist activity at rat GluN1/GluN2D NMDA receptor expressed in Xenopus oocytes assessed as maximal relative efficacy measured after 4 days in presence of L-glutamte by two-electrode voltage-clamp recording assay relative to glycine; format: cell-based; settings: Oocyte, time 4.0 day; method in brief: as §2
[9] = molecular target: T3, Glutamate NMDA receptor; Grin1/Grin2b (Rattus norvegicus); test: Agonist activity at rat GluN1/GluN2B NMDA receptor expressed in Xenopus oocytes assessed as maximal relative efficacy measured at 300 uM after 4 days in presence of L-glutamte by two-electrode voltage-clamp recording assay relative to glycine; format: cell-based; settings: Oocyte, time 4.0 day
Method in brief: as §1, with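 “throughout. […]” for “throughout.”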

[10] = molecular target: T3, Glutamate NMDA receptor; Grin1/Grin2b (Rattus norvegicus); test: Agonist activity at rat GluN1/GluN2B NMDA receptor expressed in Xenopus oocytes assessed as maximal relative efficacy measured at 10 uM after 4 days in presence of L-glutamte by two-electrode voltage-clamp recording assay relative to glycine; format: cell-based; settings: Oocyte, time 4.0 day
Method in brief: as §1, with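 “throughout. […]” for “throughout.”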

[11] = molecular target: T2, Glutamate NMDA receptor; Grin1/Grin2a (Rattus norvegicus); test: Agonist activity at rat GluN1/GluN2A NMDA receptor expressed in Xenopus oocytes assessed as maximal relative efficacy measured at 300 uM after 4 days in presence of L-glutamte by two-electrode voltage-clamp recording assay relative to glycine; format: cell-based; settings: Oocyte, time 4.0 day
Method in brief: as §1, with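 “throughout. […]” for “throughout.”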

[12] = molecular target: T2, Glutamate NMDA receptor; Grin1/Grin2a (Rattus norvegicus); test: Agonist activity at rat GluN1/GluN2A NMDA receptor expressed in Xenopus oocytes assessed as maximal relative efficacy measured at 30 uM after 4 days in presence of L-glutamte by two-electrode voltage-clamp recording assay relative to glycine; format: cell-based; settings: Oocyte, time 4.0 day
Method in brief: as §1, with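 “throughout. […]” for “throughout.”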

[13] = molecular target: T3, Glutamate NMDA receptor; Grin1/Grin2b (Rattus norvegicus); test: Agonist activity at rat GluN1/GluN2B NMDA receptor expressed in Xenopus oocytes assessed as maximal relative efficacy measured at 30 uM after 4 days in presence of L-glutamte by two-electrode voltage-clamp recording assay relative to glycine; format: cell-based; settings: Oocyte, time 4.0 day
Method in brief: as §1, with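 “throughout. […]” for “throughout.”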

[14] = molecular target: T1, Ionotropic glutamate receptor NMDA 1/2D (Rattus norvegicus); test: Agonist activity at rat GluN1/GluN2D NMDA receptor expressed in Xenopus oocytes assessed as maximal relative efficacy measured at 30 uM after 4 days in presence of L-glutamte by two-electrode voltage-clamp recording assay relative to glycine; format: cell-based; settings: Oocyte, time 4.0 day; method in brief: as §2
[15] = molecular target: T1, Ionotropic glutamate receptor NMDA 1/2D (Rattus norvegicus); test: Agonist activity at rat GluN1/GluN2D NMDA receptor expressed in Xenopus oocytes assessed as maximal relative efficacy measured at 300 uM after 4 days in presence of L-glutamte by two-electrode voltage-clamp recording assay relative to glycine; format: cell-based; settings: Oocyte, time 4.0 day; method in brief: as §2
Oocyte [16] = test: Agonist activity at mutant GluN1 F484A/T518 mutant//GluN3B NMDA receptor (unknown origin) expressed in Xenopus oocytes measured after 4 days in presence of glycine by two-electrode voltage-clamp recording assay; format: cell-based; settings: Homo sapiens, time 4.0 day
Oocyte [17] = test: Agonist activity at mutant GluN1 F484A/T518 mutant//GluN3A NMDA receptor (unknown origin) expressed in Xenopus oocytes measured after 4 days in presence of glycine by two-electrode voltage-clamp recording assay; format: cell-based; settings: Homo sapiens, time 4.0 day
Oocyte [18] = test: Agonist activity at recombinant GluN1a/GluN2B NMDA receptor (unknown origin) expressed in Xenopus oocytes assessed as inhibition of glycine-induced activation of current measured at 10 uM after 4 days in presence of L-glutamte by two-electrode voltage-clamp recording assay; format: cell-based; settings: Homo sapiens, filed as agonist, time 4.0 day
Method in brief: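 Oocytes expressing GluN1/2B were BAPTA-injected and held under two-electrode voltage clamp in continuous 300 μM L-Glu. […] Values are mean ± SEM from 12 oocytes.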

[19] = Binding affinity at recombinant GluN1a/GluN2B NMDA receptor (unknown origin) expressed in Xenopus oocytes measured after 4 days in presence of L-glutamte by two-electrode voltage-clamp recording assay; format: cell-based, Homo sapiens; settings: oocyte
[20] = molecular target: Glutamate NMDA receptor; Grin1/Grin2b (Rattus norvegicus, UniProt P35439+Q00960); test: Agonist activity at rat GluN1/GluN2B NMDA receptor expressed in Xenopus oocytes measured after 4 days in presence of L-glutamte by two-electrode voltage-clamp recording assay; format: cell-based, Oocyte; method in brief: as §1
[21] = molecular target: T3, Glutamate NMDA receptor; Grin1/Grin2b (Rattus norvegicus); test: Agonist activity at rat GluN1/GluN2B NMDA receptor expressed in Xenopus oocytes assessed as maximal relative efficacy measured after 4 days in presence of L-glutamte by two-electrode voltage-clamp recording assay relative to glycine; format: cell-based; settings: Oocyte, filed as agonist, time 4.0 day
Method in brief: as §1, with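 “throughout. […]” for “throughout.”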

| Structure (SMILES) | pEC50 [1] | Rmax ([3]; filed as agonist) | Rmax [4] | Rmax [5] | pEC50 [6] | pEC50 [7] | Rmax [8] | Rmax [9] | Rmax [3] | other results |
| --- | --- | --- | --- | --- | --- | --- | --- | --- | --- | --- |
| N[C@H](CNC(=O)c1ccc(-c2ccc(Cl)c(Cl)c2)o1)C(=O)O | 4.64 | 74% | 20% |  | 5.38 | 4.51 | 24% | < 5% |  |  |
| N[C@H](CNC(=O)c1ccc(-c2ccccc2OCc2ccccc2)o1)C(=O)O |  | 157% |  |  | 5.40 |  |  | < 5% |  | Rmax [11]: < 5% |
| N[C@H](CNC(=O)c1ccc(-c2ccccc2/C=C/c2ccccc2)o1)C(=O)O |  |  |  |  | 5.24 |  |  |  | 16% | Rmax [12]: < 5%; Rmax [13]: < 5%; Rmax [14]: < 5% |
| N[C@H](CNC(=O)c1ccc(-c2cccc(C(F)(F)F)c2)o1)C(=O)O | 5.18 |  | 17% |  | 5.74 | 5.11 | 35% | < 5% | 36% |  |
| N[C@H](CNC(=O)c1ccc(-c2cccc3c2OCCO3)o1)C(=O)O |  |  |  |  | 5.41 |  |  | < 5% | 17% |  |
| CN(C)S(=O)(=O)c1ccccc1-c1ccc(C(=O)NC[C@@H](N)C(=O)O)o1 | 5.00 | 119% | 22% |  | 5.32 |  |  | < 5% |  | Rmax [15]: < 5% |
| N[C@H](CNC(=O)c1ccc(-c2ccccc2)o1)C(=O)O | 5.32 | 77% | 22% |  | 5.54 | 5.37 | 16% | < 5% |  |  |
| N[C@H](CO)C(=O)O |  | 111% |  |  |  |  |  |  |  | Rmax ([4]; filed as agonist): 96%; Rmax [21]: 100%; Rmax ([8]; filed as agonist): 93% |

Now from value to compound, other results behind:

| pEC50 [1] | Rmax ([3]; filed as agonist) | Rmax [4] | Rmax [5] | pEC50 [6] | pEC50 [7] | Rmax [8] | Rmax [9] | Rmax [3] | Structure (SMILES) | other results |
| --- | --- | --- | --- | --- | --- | --- | --- | --- | --- | --- |
| 5.37 | 44% | 14% | < 5% | 5.77 |  |  |  |  | N[C@H](CNC(=O)c1ccc(-c2ccc(Cl)cc2)o1)C(=O)O | Rmax [2]: < 5% |
| 7.28 | 49% | 34% | < 5% | 7.44 | 7.10 | 9% |  |  | N[C@H](CNC(=O)c1ccc(-c2ccccc2Br)o1)C(=O)O |  |
| 5.31 | 68% | 27% |  | 5.89 | 5.30 | 38% | < 5% |  | N[C@H](CNC(=O)c1ccc(-c2cccc(Cl)c2)o1)C(=O)O |  |
| 5.51 | 114% | 32% |  | 5.80 | 5.49 | 11% | < 5% |  | COCc1ccccc1-c1ccc(C(=O)NC[C@@H](N)C(=O)O)o1 |  |
|  |  |  | < 5% | 6.12 |  |  |  | 22% | N[C@H](CNC(=O)c1ccc(-c2ccccc2/C=C/c2cccc(F)c2)o1)C(=O)O |  |
| 6.66 | 103% |  |  | 6.85 | 6.59 | 17% |  |  | Cc1ccccc1-c1ccc(C(=O)NC[C@@H](N)C(=O)O)o1 | Rmax ([4]; filed as agonist): 58%; Rmax [10]: < 5% |
| 6.59 | 70% | 38% |  | 6.92 | 6.57 | 11% | < 5% |  | N[C@H](CNC(=O)c1ccc(-c2ccccc2Cl)o1)C(=O)O |  |
| 6.74 | 53% | 29% |  | 6.96 | 6.64 | 12% | < 5% |  | N[C@H](CNC(=O)c1ccc(-c2cccc3ccccc23)o1)C(=O)O |  |
| 6.89 |  | 24% | < 5% | 7.40 |  |  |  | 36% | N[C@H](CNC(=O)c1ccc(-c2ccccc2C(F)(F)F)o1)C(=O)O | Rmax [2]: < 5% |
|  |  |  | < 5% | 7.13 |  |  |  | 28% | N[C@H](CNC(=O)c1ccc(-c2ccc(Cl)cc2[N+](=O)[O-])o1)C(=O)O | inhibition (Oocyte [16]): inactive; Rmax [2]: < 5%; inhibition (Oocyte [17]): inactive; inhibition (Oocyte [18]): 57%; pKi [19]: 7.00; pIC50 [20]: 5.00 |
|  |  |  | < 5% | 5.89 |  |  |  | 26% | COc1ccc(-c2ccc(C(=O)NC[C@@H](N)C(=O)O)o2)cc1 | Rmax [2]: < 5% |
